# Tests used:
# [1] = test system: HOP-62; assay: Cytotoxicity against human HOP62 cells after 48 hrs; assay type: functional; conditions: HOP-62, 48 h
# [2] = target: Tubulin (Homo sapiens) (UniProt P68371+Q9H4B7+P0DPH7+P68366+Q13509+Q71U36+P04350+Q3ZCM7+P07437+P68363+Q9BQE3+Q6PEY2+Q13885+Q9BVA1+Q9BUF5); assay: Inhibition of tubulin polymerization in human NCI-H522 cells assessed as alpha-tubulin accumulation in cytoskeletal fraction after 24 hrs by Western blot analysis; assay type: cell-based
# Summary of the method: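 NCI-H522 cells were exposed for 24 h to compound (10, 30 or 100 nM) or DMSO vehicle. They were then lysed 5 min at 37 °C in hypotonic buffer (1 mM MgCl2, 2 mM EGTA, 0.5% NP-40, protease inhibitors, 20 mM Tris-HCl pH 6.8) and centrifuged at 15,000 × g for 10 min at 25 °C. α- and β-tubulin were assessed in the cytoskeletal fraction.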
# [3] = target: Tubulin (Sus scrofa) (UniProt P02554+P02550); assay: Inhibition of porcine brain tubulin polymerization measured every 30 seconds for 30 mins
# Chain of Tubulin (Sus scrofa) (P02550 whole entry, looked up): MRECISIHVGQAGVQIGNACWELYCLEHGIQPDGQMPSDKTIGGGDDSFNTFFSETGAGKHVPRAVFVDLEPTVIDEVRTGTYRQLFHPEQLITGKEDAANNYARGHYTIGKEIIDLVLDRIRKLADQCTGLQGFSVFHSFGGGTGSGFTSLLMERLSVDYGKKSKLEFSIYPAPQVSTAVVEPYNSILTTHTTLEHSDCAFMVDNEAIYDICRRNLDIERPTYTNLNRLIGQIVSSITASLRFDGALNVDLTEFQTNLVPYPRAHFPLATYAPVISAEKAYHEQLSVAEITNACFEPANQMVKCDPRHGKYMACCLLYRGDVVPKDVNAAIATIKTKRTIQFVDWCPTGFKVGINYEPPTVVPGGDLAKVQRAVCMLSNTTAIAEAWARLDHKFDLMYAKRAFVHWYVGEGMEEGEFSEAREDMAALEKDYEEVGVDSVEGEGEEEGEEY
# Chain of Tubulin (Sus scrofa) (P02554 whole entry, looked up): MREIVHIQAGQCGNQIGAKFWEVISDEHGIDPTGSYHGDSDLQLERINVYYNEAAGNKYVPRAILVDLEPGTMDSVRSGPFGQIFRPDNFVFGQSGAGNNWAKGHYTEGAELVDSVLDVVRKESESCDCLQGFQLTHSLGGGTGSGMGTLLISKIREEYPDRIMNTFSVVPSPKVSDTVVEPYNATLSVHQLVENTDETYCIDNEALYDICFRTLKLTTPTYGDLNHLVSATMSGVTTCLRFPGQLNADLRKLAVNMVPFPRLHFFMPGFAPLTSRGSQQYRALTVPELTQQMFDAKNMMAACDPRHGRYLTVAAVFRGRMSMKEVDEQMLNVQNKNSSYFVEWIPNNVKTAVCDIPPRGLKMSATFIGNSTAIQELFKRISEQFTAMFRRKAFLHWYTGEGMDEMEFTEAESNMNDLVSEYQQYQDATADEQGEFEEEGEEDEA
# [4] = test system: LOX IMVI; assay: Cytotoxicity against human LOXIMVI cells after 48 hrs; assay type: functional
# [5] = test system: OVCAR-4; assay: Cytotoxicity against human OVCAR4 cells after 48 hrs; assay type: functional; conditions: OVCAR-4, 48 h
# [6] = test system: UACC-257; assay: Cytotoxicity against human UACC257 cells after 48 hrs; assay type: functional; conditions: UACC-257, 48 h
# [7] = test system: Malme-3M; assay: Cytotoxicity against human MALME-3M cells after 48 hrs; assay type: functional
# [8] = test system: OVCAR-3; assay: Cytotoxicity against human OVCAR3 cells after 48 hrs; assay type: functional; conditions: OVCAR-3, 48 h
# [9] = test system: OVCAR-5; assay: Cytotoxicity against human OVCAR5 cells after 48 hrs; assay type: functional; conditions: OVCAR-5, 48 h
# [10] = test system: HCC 2998; assay: Cytotoxicity against human HCC2998 cells after 48 hrs; assay type: functional; conditions: HCC 2998, 48 h
# [11] = test system: NCI-H226; assay: Cytotoxicity against human NCI-H226 cells after 48 hrs; assay type: functional; conditions: NCI-H226, 48 h
# [12] = test system: PC-3; assay: Cytotoxicity against human PC3 cells after 48 hrs; assay type: functional; conditions: PC-3, 48 h
# [13] = Cytotoxicity against human Hep3B cells after 48 hrs; assay type: functional, cell-based, Hep 3B2
# Summary of the method: (§1)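 MTT viability assay on log-phase cells at 37 °C, exposed to compound or DMSO vehicle for 48 h. MTT (1 mg/mL in PBS) was then added for 2 h, and absorbance was read at 570 nm with 630 nm correction. IC50 is the concentration giving 50% proliferation inhibition. Cells were cultured in 5% CO2: HL-60 in RPMI-1640 with 10% FBS; Hep3B in DMEM/F12 with 10% FBS; Detroit 551 in DMEM with 10% FBS.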
# [14] = test system: HT-29; assay: Cytotoxicity against human HT-29 cells after 48 hrs; assay type: functional; conditions: HT-29, 48 h
# [15] = test system: NCI-H460; assay: Cytotoxicity against human NCI-H460 cells after 48 hrs; assay type: functional, cell-based; conditions: NCI-H460, 48 h
# [16] = test system: UO-31; assay: Cytotoxicity against human UO31 cells after 48 hrs; assay type: functional; conditions: UO-31, 48 h
# [17] = test system: T47D; assay: Cytotoxicity against human T47D cells after 48 hrs; assay type: functional
# [18] = test system: SR; assay: Cytotoxicity against human SR cells after 48 hrs; assay type: functional
# [19] = test system: NCI-H322M; assay: Cytotoxicity against human NCI-H322M cells after 48 hrs; assay type: functional
# [20] = test system: 786-0; assay: Cytotoxicity against human 786-0 cells after 48 hrs; assay type: functional; conditions: 786-0, 48 h
# [21] = test system: IGROV-1; assay: Cytotoxicity against human IGROV1 cells after 48 hrs; assay type: functional; conditions: IGROV-1, 48 h
# [22] = Cytotoxicity against human Hs578T cells after 48 hrs; assay type: functional; conditions: Hs-578T
# [23] = test system: Detroit 551; assay: Cytotoxicity against human Detroit 551 cells after 48 hrs; assay type: cell-based; conditions: Detroit 551, 48 h; summary of the method: as §1
# [24] = test system: SW-620; assay: Cytotoxicity against human SW620 cells after 48 hrs; assay type: functional; conditions: SW-620, 48 h
# [25] = test system: RXF 393; assay: Cytotoxicity against human RXF393 cells after 48 hrs; assay type: functional; conditions: RXF 393, 48 h
# [26] = test system: HOP-92; assay: Cytotoxicity against human HOP92 cells after 48 hrs; assay type: functional; conditions: HOP-92, 48 h
# [27] = test system: UACC-62; assay: Cytotoxicity against human UACC62 cells after 48 hrs; assay type: functional; conditions: UACC-62, 48 h
# [28] = test system: SK-MEL-5; assay: Cytotoxicity against human SK-MEL-5 cells after 48 hrs; assay type: functional; conditions: SK-MEL-5, 48 h
# [29] = test system: KM12; assay: Cytotoxicity against human KM12 cells after 48 hrs; assay type: functional; conditions: KM12, 48 h
# [30] = test system: MDA-MB-468; assay: Cytotoxicity against human MDA-MB-468 cells after 48 hrs; assay type: functional; conditions: MDA-MB-468, 48 h
# [31] = test system: NCI-H522; assay: Cytotoxicity against human NCI-H522 cells after 48 hrs; assay type: functional; conditions: NCI-H522, 48 h, read-out: pLC50 (the source's name) (converted)
# [32] = test system: MDA-MB-231; assay: Cytotoxicity against human MDA-MB-231 cells after 48 hrs; assay type: functional; conditions: MDA-MB-231, 48 h
# [33] = read-out: pLC50 (the source's name) (converted)
structure (smiles),measurement,setting,value
COc1cc(O)cc(-c2cc(=O)c3cc(N4CCCC4)ccc3[nH]2)c1,GI50,[1],0.0513 µM
same,CC50,[1]; [33],> 100 µM
same,TGI,[1]; read-out: pTGI (converted),20.9 µM
same,inhibition,[2],Dose-dependent effect
same,inhibition,[3],Dose-dependent effect
same,GI50,[4],0.0324 µM
same,CC50,[4]; [33],> 100 µM
same,TGI,[4]; read-out: pTGI,> 100 µM
same,GI50,[5],0.0977 µM
same,CC50,[5]; [33],> 100 µM
same,TGI,[5]; read-out: pTGI,> 100 µM
same,GI50,[6],0.708 µM
same,CC50,[6]; [33],> 100 µM
same,TGI,[6]; read-out: pTGI,> 100 µM
same,GI50,[7],0.0257 µM
same,CC50,[7]; [33],> 100 µM
same,TGI,[7]; read-out: pTGI,> 100 µM
same,GI50,[8]; read-out: pGI50 (converted),0.0234 µM
same,CC50,[8]; [33],6.46 µM
same,TGI,[8]; read-out: pTGI (converted),0.0891 µM
same,GI50,[9],> 100 µM
same,CC50,[9]; [33],> 100 µM
same,TGI,[9]; read-out: pTGI,> 100 µM
same,GI50,[10],0.0457 µM
same,CC50,[10]; [33],> 100 µM
same,TGI,[10]; read-out: pTGI,> 100 µM
same,GI50,[11],> 100 µM
same,CC50,[11]; [33],> 100 µM
same,TGI,[11]; read-out: pTGI,> 100 µM
same,GI50,[12],0.0977 µM
same,CC50,[12]; [33],> 100 µM
same,TGI,[12]; read-out: pTGI,> 100 µM
same,IC50,[13],0.5 µM
same,GI50,[14],0.0759 µM
same,CC50,[14]; [33],> 100 µM
same,TGI,[14]; read-out: pTGI,> 100 µM
same,GI50,[15],0.324 µM
same,IC50,[15],2.12 µM
same,LC50,[15],> 100 µM
same,TGI,[15]; read-out: pTGI,> 100 µM
same,GI50,[16],0.182 µM
same,CC50,[16]; [33],> 100 µM
same,TGI,[16]; read-out: pTGI,> 100 µM
same,GI50,[17],> 100 µM
same,CC50,[17]; [33],> 100 µM
same,TGI,[17]; read-out: pTGI,> 100 µM
same,GI50,[18],< 0.01 µM
same,CC50,[18]; [33],> 100 µM
same,TGI,[18]; read-out: pTGI,> 100 µM
same,GI50,[19],0.0724 µM
same,CC50,[19]; [33],> 100 µM
same,TGI,[19]; read-out: pTGI,> 100 µM
same,GI50,[20],0.178 µM
same,CC50,[20]; [33],> 100 µM
same,TGI,[20]; read-out: pTGI,> 100 µM
same,GI50,[21],0.363 µM
same,CC50,[21]; [33],> 100 µM
same,TGI,[21]; read-out: pTGI,> 100 µM
same,GI50,[22],0.038 µM
same,CC50,[22]; [33],> 100 µM
same,TGI,[22]; read-out: pTGI (converted),70.8 µM
same,IC50,[23],> 50 µM
same,GI50,[24],0.0447 µM
same,CC50,[24]; [33],> 100 µM
same,TGI,[24]; read-out: pTGI,> 100 µM
same,GI50,[25],0.0407 µM
same,CC50,[25]; [33],> 100 µM
same,TGI,[25]; read-out: pTGI (converted),24 µM
same,GI50,[26],30.9 µM
same,CC50,[26]; [33],> 100 µM
same,TGI,[26]; read-out: pTGI,> 100 µM
same,GI50,[27],0.646 µM
same,CC50,[27]; [33],> 100 µM
same,TGI,[27]; read-out: pTGI,> 100 µM
same,GI50,[28],0.0246 µM
same,CC50,[28]; [33],0.49 µM
same,TGI,[28]; read-out: pTGI (converted),0.0661 µM
same,GI50,[29],0.0347 µM
same,CC50,[29]; [33],> 100 µM
same,TGI,[29]; read-out: pTGI,> 100 µM
same,GI50,[30],0.263 µM
same,CC50,[30]; [33],> 100 µM
same,TGI,[30]; read-out: pTGI (converted),2 µM
same,CC50,[31],3.89 µM
same,GI50,[32],0.0501 µM
same,CC50,[32]; [33],> 100 µM
same,TGI,[32]; read-out: pTGI,> 100 µM

# — ChEMBL document CHEMBL2417372, “Design, synthesis, and mechanism of action of 2-(3-hydroxy-5-methoxyphenyl)-6-pyrrolidinylquinolin-4-one as a potent anticancer lead” (Bioorg Med Chem Lett, 2013)
